System: MS2 coat protein
Experiment: apparent Kd, MS2 coat protein; higher = weaker binding; RNA-MaP array; FMN 200 µM where present
Summary of the method: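 Apparent Kd: the median of filtered binding-curve fits from single clusters. Designs were transcribed on Illumina sequencing-chip clusters by stalled E. coli RNA polymerase and titrated with SNAP-549-labelled MS2 coat protein from 0.7 or 1.5 nM, doubling to 3 µM, in 100 mM Tris-HCl pH 7.5, 80 mM KCl, 4 mM MgCl2, BSA, DTT, yeast tRNA and Tween-20. Each series ran without and then with constant ligand, and green signal was normalised to red-channel RNA signal and control-cluster median Fmax.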

[1] = designed as: ON switch for flavin mononucleotide, no ligand
[2] = ligand present: flavin mononucleotide, designed as: ON switch for flavin mononucleotide
[3] = designed as: OFF switch for flavin mononucleotide, no ligand
[4] = ligand present: flavin mononucleotide, designed as: OFF switch for flavin mononucleotide

Sequence	apparent Kd [1]	apparent Kd [2]	apparent Kd [3]	apparent Kd [4]
UGGAAACAUGAGGAUCACCCAUGUAAAAGGUGGUCAGGAUAUGCGAAAAGAAAAAGAAAAGUAGAAGGGACAAGAA	459 nM	1200 nM		
ACAUGAGGAUCACCCAUGUGUGCAUAGGAUAUUGAGGAUUUGGGAUGUUUUUUUGGAUUUGCCCACAAGAAGGAUGAAAGUGUU	12.8 nM	11.3 nM		
GGUCGUCAAGUCAGGAUAUCGUUUGGUCGGUGUGGCGAGAAGGGACAUGAGGAUCACCCAUGUCGUCUCAUCAG			27 nM	29.9 nM
GUUGGGUGUCAUGUCGCACAUGAGGAUCACCCAUGUAGGAGGUAGGAUAUCCACGAGUAACAAGAGGAGAAGGGCCGUUAGCGU			27.9 nM	33.6 nM
AAUAUAAGAGCUGGAAAUCUCAAAACAUGAGGAUCACCCAUGUAGGAUAUCAGCACGAUAAGUGCUGAGAAGGACAUCCAGCUC			16 nM	18.1 nM
CUAUGAGCGAUAGGAUAUACUGAGAUUGAGUGGGUAGAAGGAUCGAUAGUGUAGAAGACAUGAGGAUCACCCAUGUUACGGGCC	188 nM	186 nM		
GGUGGACAUGAGGAUCACCCAUGUGAGGAUAUCGGCUGGCUACUGGCUGACGGCUGCUCGAGAAGGCGCAUUGU			40 nM	73.6 nM
GCGCGCGCAGGAUAUACAAUUGUGUGUGGAAACGCGCGCGUACAUGAGGAUCACCCAUGUAGAAGGGUGUGUGU			445 nM	198 nM
UAUGUUUUUGUGAGGAUAUACUUUGUUUGGUCGUAGUAGAAGGCACAUGAGGAUCACCCAUGUAGAUUUUUGGU			22.8 nM	40.4 nM
UUGUUACGAUUAGGAUAUUAUUGAUUGGACAGUAUGAUUUACAUGAGGAUCACCCAUGUUACUUUUAAGAAGGAAUCGUAUUAU			20.9 nM	17.2 nM
UGUCGGAAGUAGAAGGGUAUGACAUGAGGAUCACCCAUGUGAUUUGGGUAUACAGGAUAUGCUUAUAUAUAUGAUUAAAUUAUU			451 nM	248 nM
UUCGCUAAGGUGUAGCGAGACUUGCAAGAAGGGUGAAGAACAUGAGGAUCACCCAUGUAAUCCUUACAGGAUAUUGCUUGACGA	273 nM	33.1 nM		
AUUAUACAUGAGGAUCACCCAUGUUUUGGUGGAUCAGGAUAUAAAUUGAAUGAGUUUUAGUUAGAAGGGAUAUUUA	50.6 nM	36.3 nM		
AUGUUGCGAGGAUAUAUUUACUGGUUGUUGUUUGGUUGGGAACAUGAGGAUCACCCAUGUAGAAGGUGCAUAAC			54.5 nM	49.9 nM
UACAGACAUGAGGAUCACCCAUGUGAGGAUAUUUCUGCUGGGAUCAGCCCAAUAUGCGAGAGAAGGCACUAGGG			133 nM	184 nM
GCAUGCAAGUAGAAGGGCAGAUAUUUUGAUACUGCAGGAUAUGCAGAAUCAUAUCCACAUGAUAACAUGAGGAUCACCCAUGUA			33.7 nM	26.1 nM
AUUGUUUAUGUAGGAUAUGCCUGGCGUGCCUUCGCAGAAGGACAUGAGGAUCACCCAUGUAUUGCGGUCUGCGUUCAGAUCGCA			53.3 nM	67.2 nM
GAAGGAUGAGCGUAGGAUAUAGGAGGAGUGACAUGAGGAUCACCCAUGUGGUAGGAGGGAGGGUACUAGAAGGACGAGGAAGAGG	63.5 nM	52.2 nM		
GAUAGGACAGAGAAGGACAUAGCUAGAGAUACUAGCAUAUGAACCUUCACAUGAGGAUCACCCAUGUAGGAUAUCUGUCCUAUC			3.51 nM	3.96 nM
UUACCUCAUGAGAAGGACAUGAGGAUCACCCAUGUAGGAUAUCAUGGGUCAGUGGAAUUGAAUCUUCGGAUUCAAUAACUCUAC	140 nM	44 nM		
UGCGUCUAGACAGGAUAUCAAGGACGCCUACAUGAGGAUCACCCAUGUCGGCGGAGCAGCUCCGUUGAGAAGGGUCAUCGCAAC	66.5 nM	24.2 nM		
GGAGACCUCACAGGAUAUGCUGGACUUUGUCCAGCAGAAGGGUGAACAUGAGGAUCACCCAUGUGGUCUUCCAAAAUAUUUAAU	693 nM	280 nM		
ACCCGGGCUAACAUGAGGAUCACCCAUGUGUUAUACUUAAUAUAGGAUAUGUUUAUACUUUUUGGGCAGAAGGAUGGCCCGGGU	80.1 nM	62.5 nM		
AUACUCAUGUAAGGAUAUGCGGCCGUUUCGGCUGCAGAAGGUACUAUAAUACAUGAGGAUCACCCAUGUCUCUCGCAUUGCGAG	556 nM	61.4 nM		
CCUUUAUAGAUCCAUUUUAACAACAUGAGGAUCACCCAUGUGCAGGAUAUCGAUUGUUUUACUUUCGAGAAGGGCAAAUUCAGC			19.3 nM	48.7 nM
UUGUUAGGGAGAGGAUAUUGACAUGAGGAUCACCCAUGUAUUUGGGAGUGUUUACUGAAUUCUUACGAGAAGGCUUACGAAAUU			329 nM	246 nM
UAUUUAAGAGGAUAUACAUGAGGAUCACCCAUGUGUGUCAAUACGCGUGAUUUUUCAUGUAGAAGGCUUGGGUA			233 nM	129 nM
GGAUCACGAGGAUAUCGAUUUUAGUACAUGAGGAUCACCCAUGUUGUCCAGGUCUCGAUUCGAGAAGGCGUGAUUC			36.6 nM	59.2 nM

Sequence	apparent Kd [1]	apparent Kd [2]	apparent Kd [3]	apparent Kd [4]
CGUCUAUGCCAGAAGGCAUGAAACAUGAGGAUCACCCAUGUCAAAGACAUGAGGAUAUGGCAUAGACGAAAAGUGCGAAAGCAC	4.32 nM	3.27 nM		
CAAAAGGAAGGAUAUACAUGUUAAUUAUCCGAAGAUGUCGUACAUGAGGAUCACCCAUGUAGAAGGUCCAAAAC			30.3 nM	78.7 nM
CAGACACAUGAGGAUCACCCAUGUGAGGAUAUGCGUACGUUGUCCGUAGGCGACGUGCGCAGAAGGCGCAUUGG			110 nM	252 nM
UGAAAUCAUGUAGGAUAUGCAUGGCGAAGCUACGCAGAAGGACAUGAGGAUCACCCAUGUUCUAGCGUCUGAGUACAGAUGCAA			19.6 nM	64.9 nM
GGACGACUCAUUAACAUGAGGAUCACCCAUGUCAAAAGACAUGAGGAUAUGGAUCCUAAUUGGAUCCAGAAGGCAUGGUCGUCC	944 nM	51.8 nM		
GUAAGUCAUGUAGGAUAUCCGAGGCGAAGCGUUGGAGAAGGACAUGAGGAUCACCCAUGUUCUAGCGUCUGAGUACAGAUGCAG			29.4 nM	104 nM
GCAGCACUGUUUUACAUGAGGAUCACCCAUGUCGAUUGUUAUGAGGAUAUGCAUCGUAUGAAGAUGCAGAAGGCAUUGUGCUGC	8.32 nM	5.48 nM		
UGUGGGAGCAGAGGAUAUUACAUGAGGAUCACCCAUGUAUGAACCAAUAGCUGGAAACAGCAAUGUAAGAAGGCUGCUCCGACA			13 nM	165 nM
UUAUGUGUCGUAGGAUAUCAUUAGAUUUGUAAUUUAAUUGUAAUUUACAUAUGAGAAGGACGUAUACAUGAGGAUCACCCAUGU			25.5 nM	35.9 nM
AGACAGAUCGAGAAGGGAACAUGAGGAUCACCCAUGUGGAAGACUUGAUGUUCAGGAUAUCGAAAGCCUGAGUUAGAUGAAUUG			26.5 nM	115 nM
AUGUACCUAGGAUAUACAUGAGGAUCACCCAUGUCACAAAUAAAACACAGGUAUCCUGGUAGAAGGAGGAACAA			25 nM	105 nM
GUAGCAACAUGAGGAUCACCCAUGUAGGAUAUCGCUAUUGUAAUCAUGAAACAUGAUUACAAUAGCGAGAAGGACAUAUGCUAU			7 nM	10.3 nM
AAGACAUGAGGAUCACCCAUGUAAAGACCGGUCAAUCAAUGUGAGGAUAUUCCAUAAUUGAUAGGGAAGAAGGCACUGGGUUGA	106 nM	50.2 nM		
AAAAAGUGAGGAUAUGCUGCUCGUCACUUGCGUGAUGAGUAGCAGAAGGCACAUGAGGAUCACCCAUGUAAAAA			36.2 nM	42.8 nM
CGAUGACAAAGUCAUCGAAUACGAACAUGAGGAUCACCCAUGUAGGAUAUGCUACUCAAAGAGUAGCAGAAGGACAUGUGCCUU			36.9 nM	271 nM
AUAUUUGAUGAGGAUAUCGUUGUGGGUAUAUAGCGAGAAGGCAUUACAUGAGGAUCACCCAUGUAGUGUGGGUU			25.9 nM	37 nM
GUCUUCCUAGGAUAUACAUGAGGAUCACCCAUGUACAGUUUCGUCAAAGGAUAAUCGCGUAGAAGGAGGUGGAU			16.5 nM	23.6 nM
GCACAUGAUACAGGAUAUGUUUUGGAUUUUAUAUUCAGUUAUAUAAUAUUUACAGAAGGGUAUACAUGAGGAUCACCCAUGUGC			61.1 nM	30.8 nM
AAAUUUAACGAAGGAUAUGCUGACAUGAGGAUCACCCAUGUGUGCUUUGUGUUGCUGAAAUUGGAGCAGAAGGUCGUAUACAUA			101 nM	148 nM
GUUAUACAUGAGGAUCACCCAUGUCAAUGUAGUCGAGGAUAUGGGCAGCUAUGAGGCGUACUAGAAGGCGAUGAGU	156 nM	44.5 nM		
AAAAGUUUGGAGGAUAUCCAUCCAAACGGAUAAGGAGAAGGCCGGACAUGAGGAUCACCCAUGUGAUUAGGUUA			14.2 nM	24.8 nM
UUAUUUUAAUGAGGAUAUAUACAACAUGAGGAUCACCCAUGUACCCAUGUAGUAGAAGGCAUAAUUUUUGAUAAUAACAUAACU	49.5 nM	31.6 nM		
GGCUCCGCUCGAGGAUAUAGCUGCAUGUAGUGUCCUGAGGCACAUGAGGAUCACCCAUGUGUAGGCUAGAAGGCGACGGACGUU			121 nM	249 nM
CGGAUGUCAGGAUAUCGUGCAUACAACGAAAGUUCUAUGUGCGAGAAGGGACAUGAGGAUCACCCAUGUUAACG			59.5 nM	250 nM
UCUGGAGCAGGAUAUGCAUUCGUGCUUCGGCACGUAAGGUCACAUGAGGAUCACCCAUGUAGAAGGGCUCCAGA			19.2 nM	34 nM
ACGGUGGUCACAGGAUAUCCGGCCCGCGUGCUCGGAGAAGGGUGACUCAGAACCACAUGAGGAUCACCCAUGUGCCUUGCCGUA	122 nM	25.1 nM		
UGUUGAUAGCAGAAGGACAUGAGGAUCACCCAUGUAAGGUUACAAAUAUAUGUAGGAUAUGCUAUUGACUAAGAGUGAGCGUUC			8.88 nM	39.5 nM

From the EternaBench riboswitch data
